# Data: ChEMBL document CHEMBL4513216, “Probing the Open Global Health Chemical Diversity Library for Multistage-Active Starting Points for Next-Generation Antimalarials” (ACS Infect Dis, 2020)
# Test: Toxicity liver stage against HepG2, at 10uM
# Assay type: cell-based
# Parameters: test concentration 10 uM, cell line HepG2-A16-CD81EGFP
# Details: human, HepG2-A16-CD81EGFP cells; read-out: INHIBITION
# How it was run: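 Uninfected HepG2-A16-CD81EGFP cells, 3 × 10^3 per well, 1536-well, plated on prespotted compound at 10 μM final, parasite-free screening media added to match infected plates; puromycin 10 μM positive, DMSO 0.5% negative; run in parallel with 48 h PbLuc assay at 37 °C, 5% CO2; viability by CellTiter-Glo luminescence, normalized to controls.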
row,Compound,cytotoxicity at 10 µM [%]
1,CCC1(CC)Cc2ccccc2-c2nc(NCCCO)[nH]c(=O)c21,10.2
2,CC(C)(C)c1coc([C@@H]2COCCN2Cc2c[nH]cn2)n1,1.21
3,COC(=O)N1CC2=CC(C)(C)COc3ccc(OC)c(c32)C1,5
4,Cc1ccc(-c2nn(C)c(C(=O)O)c2Br)cc1,-49.7
5,Cc1nn(C2CCCC2)c2c1C(c1ccc3c(c1)OCO3)SCC(=O)N2 (stereo not given),-1.52
6,O=C(NC1CCCC1)c1nc(COc2ccc3c(c2)OCO3)no1,2.87
7,CC(C)c1nc2cc(NC(=O)c3n[nH]c4c3CCC4)ccc2n1C,-5.37
8,CCN1CC2(CC1=O)CN(C(=O)COC)CCN(S(C)(=O)=O)C2 (stereo not given),0.165
9,CCN(CC)[C@@H]1CN(Cc2ccc(C)o2)[C@@H]2CCCO[C@H]12,-148
10,Cc1nc(-c2noc3ccc(C(=O)NCCN4CCOCC4)cc23)co1,15
11,CN(C)S(=O)(=O)N1C[C@H]2CCC[C@@]2(COCC2CC2)C1,6.13
12,CNC(=O)[C@@H]1COC[C@H]2CN(C(=O)COc3ccccc3)C[C@H]21,-1.65
13,CCn1ncc2c1C(COC)CN(Cc1ccsc1)C2 (stereo not given),-7.47
14,CCn1cc(NS(=O)(=O)c2ccc(Br)s2)c(C(N)=O)n1,2.3
15,CCc1noc(C2CCCCN2C(=O)c2nnc3ccccc3n2)n1 (stereo not given),0.795
16,CCN1CCN(S(=O)(=O)c2cc(Cl)c(Cl)cc2C)CC1,2.28
17,Cc1cc(CN2CCc3nc(C(C)C)nc(O)c3CC2)c(C)s1,-0.782
18,C[C@]1(O)CN(Cc2ncc[nH]2)CC[C@@H]1Oc1cccc(F)c1,-6.8
19,COc1ccc(NCC2(O)CCNCC2)cc1OC,6.2
20,COC(=O)CC(NC(=O)c1cccc(N2CCCC2=O)c1)c1cccs1 (stereo not given),-51.4
21,CC(C)NC(=O)c1cnc(Sc2nccn2C)c(Cl)c1,-41.4
22,Cc1cc(C(=O)N(C)S(=O)(=O)C(C)C)ccc1F,-54.3

row,Compound,cytotoxicity at 10 µM [%]
1,CCc1ccc2c(c1)C(CCNC(=O)c1sccc1C)C(=O)N2 (stereo not given),-52.3
2,NC(=O)N1CCCCCC1C1CCN(c2nccc(C(F)(F)F)n2)CC1 (stereo not given),4.82
3,c1ccc(N2CCC(OCC3CCCCO3)CC2)nc1 (stereo not given),-1.03
4,CN(C)S(=O)(=O)N(Cc1cscn1)c1ccccc1,-3.91
5,CCc1nnc(C(C)N2CCN(CCC(C)(C)C)CC2)o1 (stereo not given),6.61
6,CCNC(=O)C(C)NC(=O)Nc1ccccc1Cl (stereo not given),5.72
7,O=C(C1CCCN(c2nc3ccccc3cc2CO)C1)N1CCCC1 (stereo not given),-47.5
8,CCS(=O)(=O)N1CCCN(CCCOC)CC1,7.73
9,Cc1nccn1-c1ccc(C(C)NCCc2ccccn2)cc1 (stereo not given),10.4
10,O=C(CN1CCCC1c1nc(Cc2ccc(F)cc2)no1)NC1CC1 (stereo not given),20.6
11,O=C(NCCC1=CCCCC1)NC1CCCc2c1cnn2CCO (stereo not given),-6.95
12,CCN(CC1CN(CC2CCC2)CCO1)c1cccnn1 (stereo not given),2.82
13,O=C(NCc1ccccc1CN1CCOCC1)c1ccc(Br)cc1F,12.3
14,CC(C)(C)c1ccc(C2(C(=O)NCCS(C)(=O)=O)CC2)cc1,2.91
15,CCC(Nc1cccc(Oc2ccccn2)c1)C(N)=O (stereo not given),9.55
16,Cc1nc(NC(=O)c2cccnc2N2CCOCC2)sc1C,-0.0261
17,N#Cc1cc(F)c(N2CCC(NS(=O)(=O)c3cccs3)CC2)c(F)c1,8.76
18,CC(NC(=O)c1cccc[n+]1[O-])c1ccc2c(c1)CCC(=O)N2 (stereo not given),45.2
19,CN1CCN(c2ccnc3c(F)cc(Br)cc23)CC1,27.2
20,FC(F)(F)Cn1cc(NCc2cscn2)cn1,-8.51
21,CCOC1CCN(C(=O)c2csc(S(N)(=O)=O)c2)CC1,-11.4
22,Cc1noc(C)c1CC(=O)NCC(CC(C)C)N1CCOCC1 (stereo not given),-40.6

row,Compound,cytotoxicity at 10 µM [%]
1,Cc1cc(S(C)(=O)=O)c(C)c(S(=O)(=O)N2CCCC(C)C2)c1 (stereo not given),22.6
2,CCOc1cccc(CCNC(=O)Cc2ccn[nH]2)n1,-27.2
3,O=C(NCc1ncc(-c2ccccc2)o1)NC1CCC(O)CC1 (stereo not given),-41.8
4,CN(CCC#N)C(=O)Cn1nnnc1C(C)(C)C,-46.3
5,c1csc(C(CNCc2cccc3c2OCO3)N2CCOCC2)c1 (stereo not given),-44.4
6,Cc1ccc(-c2nc(CN(Cc3ccco3)C3CCS(=O)(=O)C3)cs2)o1 (stereo not given),10.3
7,Cc1csc(C2(NCc3nc(-c4ccco4)no3)CCCC2)n1,3.18
8,Cc1c(C(C)NC(=O)Nc2ccccc2F)cnn1C (stereo not given),-45.2
9,Cc1cc(CNc2ccnn2C)ccc1-n1cncn1,-43.2
10,CCc1noc(CN(C)Cc2ccc(N3CCCCC3)cc2)n1,-5.88
11,COCC(=O)N1CCO[C@]2(CCC[C@H]2COC)C1,-97.5
12,Cc1noc(C)c1CN1C[C@@H]2COC[C@H](C(=O)N3CCCO3)[C@@H]2C1,-66.6
13,Cc1[nH]c2ccccc2c1-c1ccnc(NCCN2CCCCC2)n1,-1.36
14,CN1CCC(O)(CCNC(=O)[C@@]23CNC[C@@H]2CN(C2CCCC2)C3)CC1,-1.92
15,CC(C)c1nccc(CN2CCCC(O)(CN3CCCC3)C2)n1 (stereo not given),-0.413
16,Cc1c(CN2C[C@H](O)[C@@H](N3CCOCC3)C2)[nH]c2ccc(F)cc12,5.86
17,CN(CCn1ccc2ccccc21)C(=O)Cc1nnn[nH]1,-8.93
18,Cc1ccc(-n2nc(C)c3c2NC(=O)CC3c2cnc(N)s2)cc1 (stereo not given),5.56
19,CN1CCN(Cc2nnc(C3CCN(C(CO)CO)CC3)n2C)CC1,2.52
20,CC(=O)c1cnc(N(C)Cc2cnc3ccccc3n2)nc1C,2.4
21,Cc1ccc(S(=O)(=O)N2CCC(Cn3cc(C(C)(C)N)nn3)CC2)s1,6.74
22,C[C@@H]1CN(Cc2cc(C3CCCCC3)no2)CC[C@@]1(O)C1CC1,0.957

row,Compound,cytotoxicity at 10 µM [%]
1,CCc1nnc(CN(C)C(=O)CN2CC(c3ccccc3)CC2=O)o1 (stereo not given),-2.96
2,CCN(CC)C(=O)[C@@H]1C[C@@H](N)CN1c1nc(N(C)C)nc(C)c1C,-24.4
3,CCC[C@H]1CN(Cc2ccc(N(C)C)nc2)C[C@@H]1NC(=O)CCOC,15.5
4,COc1ccccc1OC1CCN(C(=O)C2CCCN(C)C2)CC1 (stereo not given),-53.5
5,c1ccc(COCCN2CCc3[nH]cnc3C2c2ccco2)cc1 (stereo not given),-2.01
6,CC(C)CN(Cc1ccsc1)C(=O)CCCn1cncn1,-47.9
7,CCC(=O)N1CCN(C(=O)Nc2cccc(F)c2)[C@H]2CS(=O)(=O)C[C@H]21,-46.8
8,O=C(c1csc(-c2ccc(C(F)(F)F)cc2)n1)N1CCCNCC1,6.24
9,c1cnc(N2CCC3(CCCN(CC4CCCCC4)C3)C2)cn1 (stereo not given),-1.62
10,Fc1ccc(C2(CNCCc3cccs3)CCOC2)cc1 (stereo not given),-149
11,COc1cccc(CNC(=O)C(C)n2ccnc2C(C)C)c1OC (stereo not given),-1.68
12,CCCN(Cc1cnc2ccccc2n1)Cc1ccccc1OC,-40.1
13,Cc1cc(C)nc(CN(C)C(=O)C(c2cccnc2)N2CCCC2)c1 (stereo not given),-45.4
14,NCCN1CCC(c2nnc(Cn3ccnc3)n2C2CC2)CC1,-3.07
15,CNc1ncc(CN(C)c2ncnc3onc(C)c23)cn1,-16.8
16,CC(=O)NCc1cccc(-n2ccnc2-c2cccc(C(=O)O)c2)c1,-2.29
17,CC(C)c1ncc(-c2cc(C3CCC3)nc(N)c2C#N)cn1,-16.1
18,O=C(c1ccc(Br)o1)N1CCN(Cc2ccc(F)cc2)CC1,9.08
19,CN(c1ccc(Cl)c(C(=O)NCCCN2CCOCC2)c1)S(C)(=O)=O,1.05
20,COc1ccc(C2CCCN2S(=O)(=O)c2cc(F)ccc2F)cc1 (stereo not given),0.585
21,Cc1noc(C)c1-c1n[nH]c2c1CN(S(=O)(=O)c1cccs1)CC2,-12.1
22,CS(=O)(=O)N1CCC(Oc2ccc(C(=O)N3CCSCC3)cc2Cl)CC1,16.2

row,Compound,cytotoxicity at 10 µM [%]
1,Cn1cc(C2CCCN2C(=O)CCCc2ccccn2)cn1 (stereo not given),-0.222
2,COc1cc(S(=O)(=O)N2CCc3cc(Br)ccc32)cc(C(=O)O)c1OC,-15.9
3,CCc1nc(C2CCCN2C(=O)c2ccc3c(c2)nnn3C)no1 (stereo not given),-4.35
4,CC(C)c1n[nH]c(C2CN(C(=O)Cn3ccccc3=O)CCO2)n1 (stereo not given),-0.924
5,CCc1nc(C2CCCN2CCCc2nc3ccccc3o2)no1 (stereo not given),-7.92
6,Cc1nnc(NC(=O)CN2CCc3nn(C)c(=O)cc3C2)s1,-6.18
7,O=C(COCCc1ccccc1)N1CCCC(n2cccn2)C1 (stereo not given),-3.42
8,CC(NC(=O)Cn1cccn1)c1ccc2c(c1)OCCCO2 (stereo not given),-2.55
9,Cc1ccc(-c2noc(CN3CCOC(CN(C)C)C3)n2)cc1F (stereo not given),-5.48
10,c1ccc(OC2CCCC2)c(CNC2CCc3ncnn3C2)c1 (stereo not given),-5.43
11,Clc1snnc1CN1CCCC(Cn2cncn2)C1 (stereo not given),-7.67
12,CNC(=O)N1CCC2(CC1)c1ncc(-c3cccc(F)c3)n1CCN2C,7.97
13,Cn1cc(-c2cnc3n2CCC32CCN(S(=O)(=O)C3CC3)CC2)cn1,-139
14,NC(CC1CCCC1)c1ccccc1 (stereo not given),5.76
15,COCCNC(=O)C1CN(Cc2csc(C)n2)Cc2ccnn2C1 (stereo not given),-74.2
16,c1cc(-c2ccc3c(c2)CCC32CCN(c3nncs3)CC2)ccn1,20.4
17,COCC(=O)N1CCC2(CC1)CN(c1ccccn1)CCO2,-71.2
18,c1ccc(COC[C@H]2CCC[C@@]23CNCCO3)nc1,-91.9
19,O=C(NCCc1cccs1)[C@H]1CO[C@H]2CCN(C3CCC3)C[C@H]2C1,-116
20,Cc1noc(C)c1CN1CCO[C@H]2CN(Cc3cccc(F)c3)C[C@H]21,-99.8
21,c1csc(CN2CCOCC3(CCN(C4CCOCC4)C3)C2)n1 (stereo not given),0.487
22,COc1cc(C2c3c(n[nH]c3C)N=C3COC(=O)C32)cc(Br)c1O (stereo not given),75.4
